This is a sample that favours compounds with a hit; in the whole collection about 1.9% have one here.
proCasp7 act: counter-screen for procaspase-3 activators: activators of human procaspase-7 | P55210 | recombinant procaspase-7, Ac-DEVD-pNA absorbance 405 nm; D23A/D198A/D206A triple mutant, cannot self-cleave; scale: DMSO 0, 5 µM enzyme 100 | activation, % at 8.5 µM | actives 0.093% (n = 330,000) | AID 463210;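 active = percent activation above the screen-wide mean plus 3 SD, cut at about 25% in these data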
Target sequence (P55210 whole entry D23A/D198A/D206A): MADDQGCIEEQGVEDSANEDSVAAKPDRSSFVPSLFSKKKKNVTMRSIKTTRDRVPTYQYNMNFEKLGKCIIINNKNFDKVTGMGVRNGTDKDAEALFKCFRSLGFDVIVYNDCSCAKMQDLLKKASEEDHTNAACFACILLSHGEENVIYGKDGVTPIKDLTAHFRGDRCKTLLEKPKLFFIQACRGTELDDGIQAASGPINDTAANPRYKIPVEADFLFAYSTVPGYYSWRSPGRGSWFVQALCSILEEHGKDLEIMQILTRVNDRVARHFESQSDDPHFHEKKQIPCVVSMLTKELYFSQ
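Assay system: Uncleavable procaspase-7 mutant enzyme | Input: 2 µM procaspase-7 mutant as dispensed | Timing: 1 h compound preincubation, 2 h substrate cleavage, 25 °C | Repeats: One well per compound | Control set: DMSO wells as 0%, DMSO with 5 µM added PC-7 as 100% | Technique: Epi-absorbance of released pNA at 405 nm, two timepoints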
FXN GAA850 act: activators of GAA850 frataxin (FXN) promoter; HEK293 lucGAA850 FXN promoter luciferase reporter, 24 h; percent of 10 µM SAHA response; activation, % at 6 µM; actives 0.56% (n = 360,000);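 active = activation above the average of all compounds screened plus 3 SD, cutoff fixed separately per campaign, cut at about 7.5% in these data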;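 note: 0% = DMSO wells and 100% = 10 µM SAHA wells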
Calb FLC: affects C. albicans growth with fluconazole; C. albicans CaCi-2 + fluconazole, Alamar Blue growth, 48 h; growth inhibition, % (concentration not given with the values); actives 0.57% (n = 300,000); AID 1979;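 active = growth inhibition above about 58% in most replicates, limit read from the data, passing the limit was not always enough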;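 note: all wells also contain fluconazole at 8 µg/ml as a sub-toxic cotreatment; 0% = median of DMSO wells and 100% = median of geldanamycin control wells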
Neddylation inh: inhibitors of human cullin neddylation. P61081+Q13564. TR-FRET cullin neddylation, biochemical. inhibition, % at 25 µM. actives 0.58% (n = 360,000); in the data active = inhibition above about 36%
procasp3 activ: activators of human procaspase-3 | P42574 | AID 463141 | actives 0.11% (n = 330,000) | activation, % at 8.5 µM | recombinant procaspase-3 D3A, Ac-DEVD-pNA absorbance 405 nm;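 active = activation above the mean of all tested compounds plus 3 SD, cut at about 21% in these data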;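 note: 0% = DMSO alone and 100% = DMSO wells spiked with extra 5 µM PC-3 D3A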
Target sequence (P42574 whole entry D9A/D28A/D175A): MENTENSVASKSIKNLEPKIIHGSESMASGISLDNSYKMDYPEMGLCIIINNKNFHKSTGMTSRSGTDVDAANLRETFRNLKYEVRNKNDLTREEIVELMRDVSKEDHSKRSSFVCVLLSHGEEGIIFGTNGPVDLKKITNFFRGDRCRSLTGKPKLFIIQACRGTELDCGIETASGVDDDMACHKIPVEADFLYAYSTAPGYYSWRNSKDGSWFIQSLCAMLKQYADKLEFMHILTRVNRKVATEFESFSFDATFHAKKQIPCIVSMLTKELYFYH
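System: Procaspase-3 D3A mutant. Medium: Zinc-free 300 mM NaCl, 50 mM HEPES, 0.01% Triton X-100. Schedule: 1 h preincubation plus 2 h reaction at 25 °C. Measured by: 405 nm absorbance of p-nitroaniline, reads at 0 and 120 min. Read-out: percent activation relative to control range.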
HIF activator: HIF pathway transcriptional activation; U2OS HRE-luciferase reporter, luminescence; normalized: DMSO 0%, desferrioxamine 100%; activation, % at 7.5 µM (by protocol); actives 0.32% (n = 300,000); AID 1910;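 active = mean activation of at least 10% of the iron chelator positive control signal, with at least half of replicates also reaching 10%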
GAA30 counter: counter-screen for GAA850 frataxin promoter activators: GAA30 promoter activation. shares compounds with FXN GAA850 act. HEK293 lucGAA30 FXN promoter luciferase, 24 h; DMSO = 0%, 5 µM ipriflavone = 100%. AID 588350. actives 66% (n = 1,900). activation, % at 6 µM;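 active = mean activation above the mean of solvent-only control wells plus 3 SD, cut at about 22% in these data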;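 note: counterscreen of GAA850 promoter hits where activity marks nonselective or luminescence artifacts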
GAA850 confirm: GAA850 FXN promoter activation confirmation | HEK293 lucGAA850 FXN promoter luciferase reporter, 24 h; 100% = activation by SAHA | actives 86% (n = 1,900) | activation, % at 6 µM | shares compounds with FXN GAA850 act;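 active = mean activation above a set limit taken from the primary screen, cut at about 8% in these data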;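 note: 0% = DMSO wells and 100% = 10 µM SAHA wells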
Numbers without * were called inactive; ? = inconclusive; . = not tested or not shown; ! = not confirmed by another sample.

SMILES	proCasp7 act	FXN GAA850 act	Calb FLC	Neddylation inh	procasp3 activ	HIF activator	GAA30 counter	GAA850 confirm
O=C(OCC(=O)N1CCc2ccccc21)c1ccc([N+](=O)[O-])o1	5.2	-0.2	.	-32.4	2.0	.	.	.
N#CCCCCN1c2cccc3cccc(c23)S1(=O)=O	7.7	-0.1	0.6	.	1.2	-2.7	.	.
O=[N+]([O-])c1ccccc1Nc1c2ccccc2nc2ccccc12	-3.7	9.6*	39.8	-30.5	-9.0	-2.2	32.1*	16.3*
CCCCNC(=O)C1c2ccccc2OCC(=O)N1CCc1c[nH]c2ccccc12 (stereo not drawn)	.	.	.	2.9	.	.	.	.
Cc1ccc(/C(C#N)=C\c2ccc(N3CCOCC3)o2)cc1	-24.7	22.5*	12.4	-39.5	-13.9	0.5	120.3*	53.3*
O=C1Cc2c([nH]c3ccc(Br)cc23)-c2ccccc2N1	.	67.5*	.	-136.9	.	.	167.3*	201.3*
CC1Oc2ccccc2C=C1/C=N/Nc1ccc(C(=O)O)cc1 (stereo not drawn)	-30.2	10.2*	-5.6	31.0	-37.7	-0.5	97.4*	38.4*
CC1C(=O)N2CCCc3cc(NS(=O)(=O)c4ccccc4)cc1c32 (stereo not drawn)	-4.4	-1.3	0.6	-2.0	10.2	-39.1	.	.
CCOC(=O)C(CC)n1cnc2c(nnn2-c2ccc(F)cc2)c1=O (stereo not drawn)	4.0	19.0*	0.5	-2.1	2.5	0.3	2.1	4.0
CSCCC(C(=O)NC1CCCC1)n1c(-c2ccncc2)nc2ccccc21 (stereo not drawn)	.	.	.	24.0	.	.	.	.
O=C1c2cccc3cccc(c23)C(=O)N1c1nccs1	6.5	0.9	-13.4	15.1	3.4	.	.	.
C[C@H](c1ccccc1)N1C[C@@H](COCc2ccccc2)Oc2cc(N3CCC[C@H]3CO)ccc2S1(=O)=O	.	.	.	-128.8	.	.	.	.
CCCCc1c(-c2ccccc2OC)ncn1CCc1ccccc1Cl	.	.	.	8.9	.	.	.	.
COc1ccc(C(=O)C(CN2CCOCC2)c2ccccc2)cc1 (stereo not drawn)	-5.5	-4.7	3.4	-10.3	1.2	0.6	.	.
C=CCn1c2ccccc2c(=O)c2cc(C#CC[C@@H](C)O)ccc21	-10.3	11.3*	.	.	-4.5	.	127.4*	44.3*
Fc1ccccc1N=C1NN=C(c2ccccc2)CS1	-3.9	8.0*	0.0	19.9	-8.8	0.5	123.7*	40.5*
COc1ccc([N+](=O)[O-])cc1Nc1c2ccccc2nc2ccccc12	1.5	9.3*	-1.6	-2.5	-6.3	0.8	2.9	21.1*
Cc1[nH]c2ccccc2c1/C=C/c1nc2ccccc2c(=O)[nH]1	-7.7	8.2*	-19.5	17.7	-15.1	2.0	102.2*	38.1*
COC(=O)C(C(=O)OC)C1C=CCN(C(C)=O)C1 (stereo not drawn)	.	1.5	.	3.5	.	.	.	.
CON(C)c1nc(OCCNC(=O)OCc2ccc(Cl)cc2C)nc(N(C)C)n1	-3.2	11.9*	-4.3	9.2	4.0	-0.2	20.5	6.2
Cc1cc(C(=O)N/N=C/c2ccc(Cl)c([N+](=O)[O-])c2)c(C)n1-c1ccc(F)cc1	-3.3	9.1*	9.0	-15.9	1.8	0.3	-3.2	11.7*
COc1ccc2cc(-c3csc(-c4cccnc4)n3)ccc2c1	-2.4	8.1*	-13.6	-24.6	-9.8	2.4	92.1*	37.3*
Cc1nn2c(nc(N3CCOCC3)c3ccccc32)c1C=C(C#N)C#N	-9.1	3.1	-8.1	.	4.5	-0.4	.	.
COc1ccc(C(=O)N/N=C/c2ccccn2)cc1OC	-5.0	0.7	?	-6.7	3.5	0.0	.	.
CS(=O)(=O)c1ccc(C(=O)NCCN2C(=O)S/C(=C\c3cccnc3)C2=O)cc1[N+](=O)[O-]	6.1	13.7*	20.5	-10.1	3.6	-0.5	148.2*	43.6*
SMILES	proCasp7 act	FXN GAA850 act	Calb FLC	Neddylation inh	procasp3 activ	HIF activator	GAA30 counter	GAA850 confirm
CCN(CC)S(=O)(=O)c1cc(NC(=O)CSCc2c(C)noc2C)ccc1C	6.6	8.4*	.	3.6	8.9	.	9.9	8.2*
CC(C)(C(=O)N1CCC1(C)C(=O)NS(=O)(=O)c1ccc(Cl)s1)c1ccccc1 (stereo not drawn)	.	-1.2	.	5.2	.	.	.	.
COc1cc2c(cc1OC)-c1cc(N3CCCCCC3)nc(=O)n1CC2	7.9	12.7*	-20.1	.	-6.3	.	30.9*	16.4*
COc1ccc(S(=O)(=O)NC(=O)C2(C)CCN2C(=O)C2(c3ccccc3)CCCC2)cc1 (stereo not drawn)	.	0.6	.	1.6	.	.	.	.
CCN1CCN(C(=O)c2oc(=O)c3ccccc3c2-c2ccc(C)cc2)CC1	16.3	15.5*	8.6	0.4	0.9	0.4	7.3	3.3
O=[N+]([O-])c1cnccc1-n1nnc2ccccc21	.	.	.	-35.0	.	.	.	.
COc1ccc(N=c2oc3cc(O)ccc3cc2C(=O)NCC2CCCO2)c(OC)c1 (stereo not drawn)	-15.5	9.7*	-3.9	.	-11.2	0.2	5.4	17.8*
COC(=O)Oc1ccc(/C=C/C(=O)OC(C)C)cc1OC(=O)OC	-7.7	11.5*	-12.2	14.3	-6.0	6.0	51.5*	32.0*
CC1(C(=O)NS(=O)(=O)c2cccc(Cl)c2)CCN1C(=O)CCc1ccccc1 (stereo not drawn)	.	0.9	.	1.5	.	.	.	.
CN1C(C)(C)CC(=NO)CC1(C)C	.	-0.2	.	-1.3	.	.	.	.
CC1(c2nnnn2-c2ccc3c(c2)OCCO3)CCC(=O)N1Cc1cccnc1 (stereo not drawn)	.	.	.	6.5	.	.	.	.
COc1cccc(C(=O)Oc2ccccc2/C=C\C(=O)c2cc3ccccc3o2)c1	.	7.8*	-0.5	-101.6	.	2.6	95.2*	45.3*
COc1ccc(C(C)(C)C)cc1NC(=O)c1cc(S(=O)(=O)N(C)C)ccc1N1CCCC1	-3.2	14.9*	-12.0	1.1	-4.2	-0.4	-3.1	9.3*
CC(/C=C/c1ccc(OCc2ccccc2)cc1)=N\O	-5.1	7.9*	-3.8	-3.9	2.0	1.5	117.5*	38.2*
COc1cccc(NC(=O)Nc2cc(C)ccc2F)c1	11.0	8.2*	-25.1	4.2	3.5	1.6	79.6*	25.4*
COc1cc(OC)c(OC)cc1C=Cc1ccc2ccccc2n1	.	8.9*	.	35.3	.	.	66.9*	29.7*
C=CCn1c(-c2ccc(OC)cc2)csc1=Nc1c(C)n(C)n(-c2ccccc2)c1=O	-13.3	-2.8	-3.3	1.9	-3.9	-0.1	.	.
COc1ccc(-c2csc(-c3cccnc3)n2)cc1C	4.5	9.5*	10.7	-14.0	-3.8	-44.9	88.2*	32.4*
C/C(=N\NC(=O)c1sccc1C)c1ccncc1	-12.2	8.2*	24.0	0.0	0.2	3.7	82.3*	32.0*
